Assay results pooled from the literature.
Protocols differ between the studies behind these lines.
Target: 5'-AMP-activated protein kinase catalytic subunit alpha-2 (PRKAA2, Homo sapiens, UniProt P54646)

CN(CCCC(F)(F)F)c1nccc(-c2cnn3ncccc23)n1
remaining binding (binding; 1 µM): 100%

FC(F)(F)Oc1cccc(-c2cnc3ccc(-c4ccncc4)nn23)c1
remaining binding (cell-free assay; competition with immobilised ligand; 5 µM): 80%

COc1ncc2cc3ccccc3nc2c1C#N
remaining binding (cell-free assay; competition with immobilised ligand; 5 µM): 96%

Cc1c(NC(=O)c2cc(C(N)=O)nc3cc(F)ccc23)c(C(F)(F)F)nn1Cc1ccc(C#N)cc1
remaining binding (cell-free assay; competition with immobilised ligand; 1 µM): 100%

c1cnn2ncc(-c3ccnc(N4CCC45COC5)n3)c2c1
remaining binding (binding; 1 µM): 91%

Cc1c[nH]c2nccc(Oc3c(F)cc(Nc4cc(Cl)nc(N)n4)cc3F)c12
remaining binding (cell-free assay; competition with immobilised ligand; 0.1 µM): 89%

C=CC(=O)N1CCC(C(=O)NCC(=O)N2CCN(c3nc(-c4cnc(N)nc4C(F)F)nc(N4CCOCC4)n3)CC2)CC1
remaining binding (binding; competition with immobilised ligand; 1 µM): 100%

CN(C)c1ncc(F)c(-c2cnn3ncccc23)n1
remaining binding (binding; 1 µM): 100%

CNC(=O)[C@@H]1CC[C@@H](n2c(-c3ccc4cnccc4c3)nc3ccc(C(=O)NCc4cccc(C(N)=O)c4)cc32)C1
remaining binding (binding; competition with immobilised ligand; 1 µM): 91%

C[C@@H]1CCN(c2nccc(-c3cnn4ncccc34)n2)C1
remaining binding (binding; 1 µM): 74%

O=C(c1ccc(Nc2nccc(-c3cc4ccccc4s3)n2)cc1)N1CCC(N2CCCC2)CC1
remaining binding (binding; competition with immobilised ligand; 1 µM): 31%

C[C@@H](c1ccc(-n2cnc3c(N)ncnc32)cc1)N1CCc2nn(C)c(Cc3ccccc3)c2C1=O
remaining binding (binding; competition with immobilised ligand; 0.1 µM): 100%

N[C@@H]1CCN(c2nccc(-c3cnn4ncccc34)n2)C1
remaining binding (binding; 1 µM): 98%

O=C(NCc1ncc(C(F)(F)F)cc1Cl)c1ccc2c(c1)C1(CCS(=O)(=O)CC1)[C@H](C1CC1)N2S(=O)(=O)c1ccc(F)cc1
remaining binding (cell-free assay; competition with immobilised ligand; 1 µM): 100%

O=C(Nc1c[nH]nc1C(=O)NC1CCNCC1)c1cc(F)cc(F)c1
remaining binding (binding; competition with immobilised ligand; 1 µM): 100%

CC1CCCN1c1nccc(-c2cnn3ncccc23)n1 (stereo not shown)
remaining binding (binding; 1 µM): 100%

CC(=O)c1c(NS(C)(=O)=O)c2cc(-c3ccc(Cl)cc3)c(-c3ccc(Cl)cc3Cl)nc2n(C)c1=O
remaining binding (cell-free assay; competition with immobilised ligand; 1 µM): 85%

O=C(c1ccc(Nc2ncc(Cl)c(-c3ccc(Cl)s3)n2)cc1)N1CCC(N2CCCC2)CC1
remaining binding (binding; competition with immobilised ligand; 1 µM): 8.2%

Cc1nc(N2CC[C@@H](O)C2)ncc1-c1cc(C(F)(F)F)cc2[nH]ncc12
remaining binding (cell-free assay; competition with immobilised ligand; 1 µM): 100%

O=C(NCCCN1CCOCC1)c1ccc(Nc2nccc(-c3cc4ccccc4s3)n2)cc1
remaining binding (binding; competition with immobilised ligand; 1 µM): 41%

CN(C)c1ncnc(-c2ccc3nc(Nc4cc(CN5CCN(C(=O)CC(F)(F)F)CC5)ccn4)[nH]c3c2)c1Cl
remaining binding (cell-free assay; competition with immobilised ligand; 1 µM): 100%

c1cncc(-c2cccc(Nc3nccc(NC4CCCCC4)n3)c2)c1
remaining binding (binding; competition with immobilised ligand; 10 µM): 23%
